Published values pooled from the literature.
Lines come from different studies, so protocols differ.
Target: Serine/threonine-protein kinase ULK1 (ULK1, Homo sapiens, UniProt O75385)
Sequence (O75385 1-1050, as in one of the studies): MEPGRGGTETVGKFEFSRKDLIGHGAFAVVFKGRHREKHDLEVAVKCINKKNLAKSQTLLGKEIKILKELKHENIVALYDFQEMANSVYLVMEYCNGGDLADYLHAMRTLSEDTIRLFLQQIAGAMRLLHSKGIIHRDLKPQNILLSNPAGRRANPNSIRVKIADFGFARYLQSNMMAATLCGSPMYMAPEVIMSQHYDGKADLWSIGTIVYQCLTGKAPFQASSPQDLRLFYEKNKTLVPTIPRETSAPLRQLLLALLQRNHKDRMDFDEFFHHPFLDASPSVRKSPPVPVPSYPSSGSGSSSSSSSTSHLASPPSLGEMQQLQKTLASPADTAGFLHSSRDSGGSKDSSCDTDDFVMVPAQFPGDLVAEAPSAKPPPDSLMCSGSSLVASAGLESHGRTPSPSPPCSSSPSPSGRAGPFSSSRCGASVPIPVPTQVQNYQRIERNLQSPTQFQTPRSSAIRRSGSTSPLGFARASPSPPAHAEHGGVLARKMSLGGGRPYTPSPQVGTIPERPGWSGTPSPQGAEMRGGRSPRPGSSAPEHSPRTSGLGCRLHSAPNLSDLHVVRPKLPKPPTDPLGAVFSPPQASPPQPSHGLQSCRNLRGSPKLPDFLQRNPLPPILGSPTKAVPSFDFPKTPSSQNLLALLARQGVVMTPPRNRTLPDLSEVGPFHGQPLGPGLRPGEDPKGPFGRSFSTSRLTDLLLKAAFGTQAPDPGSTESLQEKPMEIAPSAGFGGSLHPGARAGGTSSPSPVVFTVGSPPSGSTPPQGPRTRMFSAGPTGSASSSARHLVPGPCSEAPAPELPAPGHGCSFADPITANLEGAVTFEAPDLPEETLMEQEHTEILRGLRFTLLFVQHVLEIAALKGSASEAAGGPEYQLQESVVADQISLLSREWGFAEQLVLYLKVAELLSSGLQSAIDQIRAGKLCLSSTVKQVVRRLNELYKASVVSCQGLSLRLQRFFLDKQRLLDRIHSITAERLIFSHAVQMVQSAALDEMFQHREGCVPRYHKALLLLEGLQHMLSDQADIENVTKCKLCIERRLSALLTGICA

| Compound | test | conditions | remaining binding [%] |
| --- | --- | --- | --- |
| FC(F)(F)Oc1cccc(-c2cnc3ccc(-c4ccncc4)nn23)c1 | binding, competition with immobilised ligand | 5 µM | 82 |
| CC1CCCN1c1nccc(-c2cnn3ncccc23)n1 (centres unmarked) | binding | 1 µM | 97 |
| O=C(Nc1c[nH]nc1C(=O)NC1CCNCC1)c1cc(F)cc(F)c1 | binding, competition with immobilised ligand | 1 µM | 100 |
| CN(CCCC(F)(F)F)c1nccc(-c2cnn3ncccc23)n1 | binding | 1 µM | 79 |
| CS(=O)(=O)N1CCCC(NC(=O)[C@H](CCC2CCCCC2)NC(=O)c2ccc(CNC(=O)c3cnc4ccccn34)cc2)C1 (some centres unmarked) | cell-free assay, competition with immobilised ligand | 0.1 µM | 83 |
| O=C(c1ccc(Nc2ncc(Cl)c(-c3cc4ccccc4s3)n2)cc1)N1CCC(N2CCCC2)CC1 | binding, competition with immobilised ligand | 1 µM | 1.8 |
| COc1ncc2cc3ccccc3nc2c1C#N | cell-free assay, competition with immobilised ligand | 5 µM | 93 |
| N[C@@H]1CCN(c2nccc(-c3cnn4ncccc34)n2)C1 | binding | 1 µM | 100 |
| CN(C)CC#Cc1ccc(OCCCc2sc(N3CCc4cccc(C(=O)Nc5nc6ccccc6s5)c4C3)nc2C(=O)O)c(F)c1 | cell-free assay, competition with immobilised ligand | 1 µM | 100 |
| O=C(NCCCN1CCOCC1)c1ccc(Nc2nccc(-c3cc4ccccc4s3)n2)cc1 | binding, competition with immobilised ligand | 1 µM | 52 |
| C[C@@H]1CN(c2cc(-c3nn(C)c4ccc(OC5(C)CC5)cc34)ncn2)C[C@H](C)O1 | cell-free assay, competition with immobilised ligand | 1 µM | 76 |
| O=C(NCCCN1CCOCC1)c1ccc(Nc2ncc(Cl)c(-c3ccc(Cl)s3)n2)cc1 | binding, competition with immobilised ligand | 1 µM | 3.5 |
| C[C@H]1CCN(c2nccc(-c3cnn4ncccc34)n2)C1 | binding | 1 µM | 85 |
| CN(C(=O)c1ccccc1)c1cc(N(C)c2ccc3c(c2)CCc2ccc(C(=O)NCCN4CCOCC4)cc2C3=O)ccc1F | cell-free assay, competition with immobilised ligand | 1 µM | 100 |
| F[C@@H]1CCN(c2nccc(-c3cnn4ncccc34)n2)C1 | binding | 1 µM | 89 |
| CCS(=O)(=O)c1cc2cc(C[C@](O)(CC(C)(C)c3ccc(F)cc3C(N)=O)C(F)(F)F)[nH]c2cn1 | cell-free assay, competition with immobilised ligand | 1 µM | 100 |
| COc1cnc(Nc2cccc(S(N)(=O)=O)c2)nc1N1CCN(c2ccccc2)CC1 | binding, competition with immobilised ligand | 1 µM | 73 |
| COc1ccc2c(O[C@@H]3C[C@H]4C(=O)N[C@]5(C(=O)O)CC5/C=C\CCCCC[C@H](NC(=O)OC5CCCC5)C(=O)N4C3)cc(-c3csc(NC(=O)C(C)C)n3)nc2c1C (some centres unmarked) | cell-free assay, competition with immobilised ligand | 1 µM | 93 |
| CN(c1nccc(-c2cnn3ncccc23)n1)C1CC1 | binding | 1 µM | 85 |
| CNC(=O)c1ccccc1Nc1cc(Nc2ccc(N3CCOCC3)cc2OC)ncc1C(F)(F)F | binding, competition with immobilised ligand | 1 µM | < 10 |
